# Experimental data published in ChEMBL document CHEMBL1275391, “Design, synthesis, and preclinical evaluation of new 5,6- (or 6,7-) disubstituted-2-(fluorophenyl)quinolin-4-one derivatives as potent antitumor agents” (J Med Chem, 2010).
# The source made the active and inactive calls. No cut-off for these calls is given here.
# Tests used:
# HL-60 = assay: Cytotoxicity against human HL60 cells after 48 hrs by MTT assay; assay type: functional, cell-based; settings: HL-60, 48 h
# Summary of the method: (§1)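 Cells exposed to a range of compound concentrations for 48 h, washed once with PBS, then incubated with MTT for 2 h. Formazan dissolved in DMSO and absorbance read at 570 nm. IC50 taken as the concentration giving 50% inhibition of proliferation.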
# HCT-116 = assay: Cytotoxicity against human HCT116 cells after 48 hrs by MTT assay; assay type: functional, cell-based; settings: HCT-116, 48 h; summary of the method: as §1
# [1] = Cytotoxicity against human Hep3B cells after 48 hrs by MTT assay; assay type: functional, cell-based, Hep 3B2; summary of the method: as §1
# NCI-H460 = assay: Cytotoxicity against human H460 cells after 48 hrs by MTT assay; assay type: functional, cell-based; settings: NCI-H460, 48 h; summary of the method: as §1
# Hep 3B2 [2] = assay: Antitumor activity against human Hep3B cells xenografted in po dosed BALB/c nude mouse assessed as inhibition of tumor growth administered qd for 5 times per week for 4 weeks measured on day 28; assay type: functional, organism-based
# Summary of the method: (§2)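 Male Balb/c nude mice, 4-6 weeks, 18-20 g; 2 × 10^6 Hep3B cells in 0.1 mL injected subcutaneously into right flank. Dosing began when tumors exceeded 100 mm3 (day 0), given po or iv once daily, 5 days/week for 4 weeks, stopped day 28. Tumor volume (length × width² × 0.5) and body weight recorded every 7 days; T/C = (Tn − T0)/(Cn − C0) × 100%.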
# Hep 3B2 [3] = assay: Antitumor activity against human Hep3B cells xenografted in BALB/c nude mouse assessed as inhibition of tumor growth administered at 7.5 to 30 mg/kg, po qd for 5 times per week for 4 weeks; assay type: functional, organism-based; settings: TDE = time-dependent effect; summary of the method: as §2
# Hep 3B2 [4] = assay: Antitumor activity against human Hep3B cells xenografted in iv dosed BALB/c nude mouse assessed as inhibition of tumor growth administered qd for 5 times per week for 4 weeks measured on day 28; assay type: functional, organism-based; summary of the method: as §2
# Hep 3B2 [5] = assay: Antitumor activity against human Hep3B cells xenografted in BALB/c nude mouse assessed as inhibition of tumor growth administered at 7.5 to 30 mg/kg, iv qd for 5 times per week for 4 weeks; assay type: functional, organism-based; settings: TDE = time-dependent effect; summary of the method: as §2
# Hep 3B2 [6] = assay: Antitumor activity against human Hep3B cells xenografted in BALB/c nude mouse assessed as inhibition of tumor growth administered at 7.5 mg/kg, po qd for 5 times per week for 4 weeks; assay type: functional, organism-based; parameters: dose 7.5 mg/kg; summary of the method: as §2
# Hep 3B2 [7] = assay: Antitumor activity against human Hep3B cells xenografted in BALB/c nude mouse assessed as inhibition of complete tumor growth administered at 30 mg/kg, po qd for 5 times per week for 4 weeks; assay type: functional, organism-based; parameters: dose 30 mg/kg; summary of the method: as §2
# Mus musculus = assay: Toxicity in human Hep3B cells xenografted BALB/c nude mouse assessed as change in body weight at 7.5 to 30 mg/kg, po qd for 5 times per week for 4 weeks measured on day 28; assay type: organism-based, Hep 3B2; parameters: dose 7.5-30 mg/kg, route oral; settings: in vivo, 672 h
# Summary of the method: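 Male Balb/c nude mice, 4-6 weeks old and 18-20 g, were housed under SPF conditions. Each received 2 × 10^6 Hep3B cells in 0.1 mL s.c. into the right flank. Once tumors exceeded 100 mm3 (day 0), animals were grouped and dosed orally once daily, 5 days/week for 4 weeks. Body weight and tumor size were recorded every 7 days up to day 28.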
# Hep 3B2 [8] = assay: Antitumor activity against human Hep3B cells xenografted in BALB/c nude mouse assessed as inhibition of tumor growth administered at 7.5 mg/kg, po qd for 5 times per week for 4 weeks
SMILES,IC50 (HL-60) [µM],IC50 (HCT-116) [µM],IC50 [1] [µM],IC50 (NCI-H460) [µM],Activity (Hep 3B2 [2]),Activity (Hep 3B2 [3]),Activity (Hep 3B2 [4]),Activity (Hep 3B2 [5]),Activity (Hep 3B2 [6]),Activity (Hep 3B2 [7]),Activity (Mus musculus),Activity (Hep 3B2 [8])
COc1ccc2[nH]c(-c3ccc(F)cc3)cc(=O)c2c1O,1.8,2.4,11,8.8,–,–,–,–,–,–,–,–
O=c1cc(-c2cccc(F)c2)[nH]c2ccc(O)c(O)c12,0.3,8.2,6.9,6.1,–,–,–,–,–,–,–,–
O=c1cc(-c2ccccc2F)[nH]c2cc3c(cc12)OCO3,0.08,0.15,0.13,0.14,–,–,–,–,–,–,–,–
COc1ccc2[nH]c(-c3ccccc3F)cc(=O)c2c1O,0.07,0.05,0.05,0.11,–,–,–,–,–,–,–,–
COc1cc2c(=O)cc(-c3ccc(F)cc3)[nH]c2cc1O,38.2,> 100,> 100,> 100,–,–,–,–,–,–,–,–
O=c1cc(-c2cccc(F)c2)[nH]c2ccc3c(c12)OCO3,0.7,2.5,2.4,3.2,–,–,–,–,–,–,–,–
COc1cc2c(=O)cc(-c3ccccc3F)[nH]c2cc1O,1.3,5.8,5.3,4.4,–,–,–,–,–,–,–,–
O=c1cc(-c2ccc(F)cc2)[nH]c2ccc3c(c12)OCO3,> 10,> 10,> 10,> 10,–,–,–,–,–,–,–,–
O=c1cc(-c2ccccc2F)[nH]c2ccc3c(c12)OCO3,1,2.1,1.9,4.5,–,–,–,–,–,–,–,–
COc1ccc2[nH]c(-c3cccc(F)c3)cc(=O)c2c1OC,1.3,1.2,2.6,3.5,–,–,–,–,–,–,–,–
COc1ccc2[nH]c(-c3ccccc3F)cc(=O)c2c1OC,3.7,> 20,> 20,> 20,–,–,–,–,–,–,–,–
COc1ccc2[nH]c(-c3cccc(F)c3)cc(=O)c2c1OP(=O)([O-])[O-].[Na+].[Na+],–,–,–,–,Dose-dependent effect,tde,Dose-dependent effect,tde,Active,Active,Non-toxic,Active
O=c1cc(-c2ccccc2F)[nH]c2ccc(O)c(O)c12,0.5,0.6,3.9,4.1,–,–,–,–,–,–,–,–
COc1ccc2[nH]c(-c3ccc(F)cc3)cc(=O)c2c1OC,2,> 20,> 20,> 20,–,–,–,–,–,–,–,–
COc1cc2c(=O)cc(-c3cccc(F)c3)[nH]c2cc1O,0.9,1.1,5.3,4.8,–,–,–,–,–,–,–,–
O=c1cc(-c2ccc(F)cc2)[nH]c2ccc(O)c(O)c12,38.6,> 100,100,100,–,–,–,–,–,–,–,–
